# Measurements as given in ChEMBL document CHEMBL1151442, “Genetic and phenotypic identification of fusidic acid-resistant mutants with the small-colony-variant phenotype in Staphylococcus aureus” (2007).
# Assays:
# Format in all cases: functional
# Staphylococcus aureus [1] = assay: Antibacterial activity against kanamycin-resistant Staphylococcus aureus AH346 (SCV-18) harboring -1 frameshift mutation at nucleotide 238 in rplF gene after 18 to 24 hrs by Etest strip assay
# In short: (§1)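 SCVs of a Rifr 8325-4 derivative were selected on LA with KAN at 8, 16 or 24 μg/ml for 48 h at 37°C. They were purified at the same KAN level and screened on LA plus FA 1 μg/ml.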
# Staphylococcus aureus [2] = assay: Antibacterial activity against kanamycin-resistant and fusidic acid-susceptible Staphylococcus aureus AH296 harboring Gly664Ala mutation in fusA gene after 18 to 24 hrs by Etest strip assay
# In short: (§2)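 Etest MIC: a single colony was suspended in 0.9% NaCl to 0.5 McFarland and swabbed over Mueller-Hinton agar. The strip was applied and plates were incubated at 37°C for 18 to 24 h until an SCV lawn grew.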
# Staphylococcus aureus [3] = assay: Antibacterial activity against kanamycin-resistant and fusidic acid-susceptible Staphylococcus aureus AH288 harboring Gly617Asp mutation in fusA gene after 18 to 24 hrs by Etest strip assay; in short: as §2
# Staphylococcus aureus [4] = assay: Antibacterial activity against kanamycin-resistant Staphylococcus aureus AH332 (SCV-4) harboring Ala655Glu mutation in fusA gene after 18 to 24 hrs by Etest strip assay; in short: as §1
# Staphylococcus aureus [5] = assay: Antibacterial activity against kanamycin-resistant Staphylococcus aureus AH347 (SCV-19) harboring Arg659Ser mutation in fusA gene after 18 to 24 hrs by Etest strip assay; in short: as §1
# Staphylococcus aureus [6] = assay: Antibacterial activity against kanamycin-resistant Staphylococcus aureus AH358 (SCV-30) harboring -1 frameshift mutation at nucleotide 423 in rplF gene after 18 to 24 hrs by Etest strip assay; in short: as §1
# Staphylococcus aureus [7] = assay: Antibacterial activity against kanamycin-resistant Staphylococcus aureus AH366 (SCV-38) harboring Pro114His mutation in fusA gene after 18 to 24 hrs by Etest strip assay; in short: as §1
# Staphylococcus aureus [8] = assay: Antibacterial activity against kanamycin-resistant Staphylococcus aureus AH364 (SCV-36) harboring Asp434Asn mutation in fusA gene after 18 to 24 hrs by Etest strip assay; in short: as §1
# Staphylococcus aureus [9] = assay: Antibacterial activity against kanamycin-resistant and fusidic acid-susceptible Staphylococcus aureus AH292 harboring Gly664Val mutation in fusA gene after 18 to 24 hrs by Etest strip assay; in short: as §2
# Staphylococcus aureus [10] = assay: Antibacterial activity against kanamycin-resistant Staphylococcus aureus AH369 (SCV-41) harboring Gln115Leu mutation in fusA gene after 18 to 24 hrs by Etest strip assay; in short: as §1
# Staphylococcus aureus [11] = assay: Antibacterial activity against fusidic acid-resistant Staphylococcus aureus AH198 harboring Gly452Ser mutation in fusA gene after 18 to 24 hrs by Etest strip assay
# In short: (§3)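 Mutants of lab strain 8325-4 were selected on LA with FA 2 μg/ml for 48 h at 37°C and purified on selective medium. For the MIC, one colony was suspended in 0.9% NaCl to 0.5 McFarland and swabbed onto Mueller-Hinton agar. An Etest strip was applied and plates were incubated at 37°C for 18–24 h until the lawn was evident.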
# Staphylococcus aureus [12] = assay: Antibacterial activity against fusidic acid-resistant Staphylococcus aureus AH206 harboring Arg464Ser mutation in fusA gene after 18 to 24 hrs by Etest strip assay; in short: as §3
# Staphylococcus aureus [13] = assay: Antibacterial activity against kanamycin-resistant Staphylococcus aureus AH351 (SCV-23) harboring -4 frameshift mutation at nucleotide 45-48 in rplF gene after 18 to 24 hrs by Etest strip assay; in short: as §1
# Staphylococcus aureus [14] = assay: Antibacterial activity against kanamycin-resistant Staphylococcus aureus AH333 (SCV-5) harboring TAA stop codon at nucleotide 249 in rplF but gene after 18 to 24 hrs by Etest strip assay; in short: as §1
# Staphylococcus aureus [15] = assay: Antibacterial activity against kanamycin-resistant Staphylococcus aureus AH390 (SCV-62) harboring +1 frameshift mutation at nucleotide 84 in rplF gene after 18 to 24 hrs by Etest strip assay; in short: as §1
# Staphylococcus aureus [16] = assay: Antibacterial activity against kanamycin-resistant Staphylococcus aureus AH367 (SCV-39) harboring Gly664Ser mutation in fusA gene after 18 to 24 hrs by Etest strip assay; in short: as §1
# Staphylococcus aureus [17] = assay: Antibacterial activity against kanamycin-resistant Staphylococcus aureus AH384 (SCV-56) harboring -1 frameshift mutation at nucleotide 221 in rplF gene after 18 to 24 hrs by Etest strip assay; in short: as §1
# Staphylococcus aureus [18] = assay: Antibacterial activity against kanamycin-resistant and fusidic acid-susceptible wild type Staphylococcus aureus 8325-4 […] after 18 to 24 hrs by Etest strip assay; in short: as §2
# Staphylococcus aureus [19] = assay: Antibacterial activity against kanamycin-resistant and fusidic acid-susceptible Staphylococcus aureus AH298 harboring Gly664Val mutation in fusA gene after 18 to 24 hrs by Etest strip assay; in short: as §2
# Staphylococcus aureus [20] = assay: Antibacterial activity against kanamycin-resistant and fusidic acid-susceptible Staphylococcus aureus AH421 harboring Pro404Arg mutation in fusA gene after 18 to 24 hrs by Etest strip assay; in short: as §2
# Staphylococcus aureus [21] = assay: Antibacterial activity against kanamycin-resistant Staphylococcus aureus AH340 (SCV-12) harboring Gly617Asp mutation in fusA gene after 18 to 24 hrs by Etest strip assay; in short: as §1
# Staphylococcus aureus [22] = assay: Antibacterial activity against fusidic acid-resistant Staphylococcus aureus AH197 harboring Leu456Phe mutation in fusA gene after 18 to 24 hrs by Etest strip assay; in short: as §3
# Staphylococcus aureus [23] = assay: Antibacterial activity against kanamycin-resistant Staphylococcus aureus AH334 (SCV-6) harboring Thr436Ile mutation in fusA gene after 18 to 24 hrs by Etest strip assay; in short: as §1
# Staphylococcus aureus [24] = assay: Antibacterial activity against kanamycin-resistant Staphylococcus aureus AH383 (SCV-55) harboring TAA stop codon at nucleotide 139 in rplF gene after 18 to 24 hrs by Etest strip assay; in short: as §1
# Staphylococcus aureus [25] = assay: Antibacterial activity against kanamycin-susceptible wild type Staphylococcus aureus AH001 after 18 to 24 hrs by Etest strip assay
# In short: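 The inoculum was a single colony suspended in 0.9% NaCl to 0.5 McFarland and swabbed over a Mueller-Hinton agar plate. An Etest gradient strip was then applied, and the plate was incubated at 37°C for 18 to 24 h until lawn growth was evident. MIC was read from the strip following the manufacturer's instructions.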
# Staphylococcus aureus [26] = assay: Antibacterial activity against kanamycin-resistant Staphylococcus aureus AH379 (SCV-51) harboring TAA stop codon at nucleotide 418 in rplF but gene after 18 to 24 hrs by Etest strip assay; in short: as §1
# Staphylococcus aureus [27] = assay: Antibacterial activity against kanamycin-resistant Staphylococcus aureus AH374 (SCV-46) harboring -5 frameshift mutation at nucleotide 236-240 in rplF gene after 18 to 24 hrs by Etest strip assay; in short: as §1
# Staphylococcus aureus [28] = assay: Antibacterial activity against fusidic acid-resistant Staphylococcus aureus AH204 harboring deletion of nucleotide 203-231 in rplF gene after 18 to 24 hrs by Etest strip assay; in short: as §3
# Staphylococcus aureus [29] = assay: Antibacterial activity against fusidic acid-resistant Staphylococcus aureus AH188 harboring Gly664Ser mutation in fusA gene after 18 to 24 hrs by Etest strip assay; in short: as §3
# Staphylococcus aureus [30] = assay: Antibacterial activity against kanamycin-resistant Staphylococcus aureus AH370 (SCV-42) harboring TAA stop codon at nucleotide 229 in rplF gene after 18 to 24 hrs by Etest strip assay; in short: as §1
# Staphylococcus aureus [31] = assay: Antibacterial activity against kanamycin-resistant Staphylococcus aureus AH360 (SCV-32) harboring ATA start codon at nucleotide 3 in rplF gene after 18 to 24 hrs by Etest strip assay; in short: as §1
compound,measurement,setting,value
CC(=O)O[C@H]1C[C@@]2(C)[C@@H](C[C@@H](O)[C@H]3[C@@]4(C)CC[C@@H](O)[C@@H](C)[C@@H]4CC[C@@]32C)/C1=C(\CCC=C(C)C)C(=O)O [FUSIDIC ACID],MIC,Staphylococcus aureus [1],8 µg/mL
same,MIC,Staphylococcus aureus [2],3 µg/mL
same,MIC,Staphylococcus aureus [3],6 µg/mL
same,MIC,Staphylococcus aureus [4],12 µg/mL
same,MIC,Staphylococcus aureus [5],12 µg/mL
same,MIC,Staphylococcus aureus [6],12 µg/mL
same,MIC,Staphylococcus aureus [7],12 µg/mL
same,MIC,Staphylococcus aureus [8],256 µg/mL
same,MIC,Staphylococcus aureus [9],6 µg/mL
same,MIC,Staphylococcus aureus [10],48 µg/mL
same,MIC,Staphylococcus aureus [11],32 µg/mL
same,MIC,Staphylococcus aureus [12],6 µg/mL
same,MIC,Staphylococcus aureus [13],16 µg/mL
same,MIC,Staphylococcus aureus [14],12 µg/mL
same,MIC,Staphylococcus aureus [15],16 µg/mL
same,MIC,Staphylococcus aureus [16],12 µg/mL
same,MIC,Staphylococcus aureus [17],24 µg/mL
same,MIC,Staphylococcus aureus [18],0.047 µg/mL
same,MIC,Staphylococcus aureus [19],6 µg/mL
same,MIC,Staphylococcus aureus [20],3 µg/mL
same,MIC,Staphylococcus aureus [21],4 µg/mL
same,MIC,Staphylococcus aureus [22],4 µg/mL
same,MIC,Staphylococcus aureus [23],48 µg/mL
same,MIC,Staphylococcus aureus [24],16 µg/mL
same,MIC,Staphylococcus aureus [25],0.125 µg/mL
same,MIC,Staphylococcus aureus [26],6 µg/mL
same,MIC,Staphylococcus aureus [27],8 µg/mL
same,MIC,Staphylococcus aureus [28],4 µg/mL
same,MIC,Staphylococcus aureus [29],4 µg/mL
same,MIC,Staphylococcus aureus [30],8 µg/mL
same,MIC,Staphylococcus aureus [31],24 µg/mL
